Key:
Assay type in all cases: functional
Settings in all cases: read-out: Activity
K562 = experiment: Growth inhibition of human K562 cells assessed as cell growth at 10 uM incubated for 48 hrs by sulforhodamine B assay relative to control
Summary of the method: (§1)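 Submitted to the NCI Developmental Therapeutics Program for the NCI60 human tumour cell line panel. First screen at a single 10 µM concentration. Read-out is growth relative to untreated control cells set at 100%.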

MDA-MB-435 = experiment: Growth inhibition of human MDA-MB-435 cells assessed as cell growth at 10 uM incubated for 48 hrs by sulforhodamine B assay relative to control; summary of the method: as §1
SNB-19 = experiment: Growth inhibition of human SNB-19 cells assessed as cell growth at 10 uM incubated for 48 hrs by sulforhodamine B assay relative to control
Summary of the method: (§2)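 Run by the NCI Developmental Therapeutics Program as part of its 60-line human tumour panel. Each compound tested at a single 10 µM dose. Growth expressed as % relative to untreated control cells (100%).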

LOX IMVI = experiment: Growth inhibition of human LOX IMVI cells assessed as cell growth at 10 uM incubated for 48 hrs by sulforhodamine B assay relative to control; summary of the method: as §1
PC-3 = experiment: Growth inhibition of human PC-3 cells assessed as cell growth at 10 uM incubated for 48 hrs by sulforhodamine B assay relative to control; summary of the method: as §2
HCC 2998 = experiment: Growth inhibition of human HCC 2998 cells assessed as cell growth at 10 uM incubated for 48 hrs by sulforhodamine B assay relative to control
Summary of the method: (§3)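 NCI Developmental Therapeutics Program NCI60 panel. Compounds that were active in the 10 µM one-dose screen went on to dose–response testing. Growth at each concentration is expressed relative to untreated control (100%). GI50 (concentration giving 50% of maximal inhibition of proliferation) and TGI (concentration giving total growth inhibition) were derived from the curves.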

A549 = experiment: Growth inhibition of human A549/ATCC cells assessed as cell growth at 10 uM incubated for 48 hrs by sulforhodamine B assay relative to control; summary of the method: as §3
NCI-H23 = experiment: Growth inhibition of human NCI-H23 cells assessed as cell growth at 10 uM incubated for 48 hrs by sulforhodamine B assay relative to control; summary of the method: as §1
SK-MEL-28 = experiment: Growth inhibition of human SK-MEL-28 cells assessed as cell growth at 10 uM incubated for 48 hrs by sulforhodamine B assay relative to control; summary of the method: as §2
ACHN = experiment: Growth inhibition of human ACHN cells assessed as cell growth at 10 uM incubated for 48 hrs by sulforhodamine B assay relative to control
Summary of the method: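 NCI Developmental Therapeutics Program NCI60 human tumour cell line panel, one-dose primary screen with every compound at 10 µM. Growth is expressed as % of untreated control cells (100%).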

NCI-H226 = experiment: Growth inhibition of human NCI-H226 cells assessed as cell growth at 10 uM incubated for 48 hrs by sulforhodamine B assay relative to control; summary of the method: as §1
RXF 393 = experiment: Growth inhibition of human RXF 393 cells assessed as cell growth at 10 uM incubated for 48 hrs by sulforhodamine B assay relative to control; summary of the method: as §2
Malme-3M = experiment: Growth inhibition of human Malme-3M cells assessed as cell growth at 10 uM incubated for 48 hrs by sulforhodamine B assay relative to control; summary of the method: as §1
IGROV-1 = experiment: Growth inhibition of human IGROV-1 cells assessed as cell growth at 10 uM incubated for 48 hrs by sulforhodamine B assay relative to control; summary of the method: as §1
OVCAR-3 = experiment: Growth inhibition of human OVCAR-3 cells assessed as cell growth at 10 uM incubated for 48 hrs by sulforhodamine B assay relative to control; summary of the method: as §2
KM12 = experiment: Growth inhibition of human KM12 cells assessed as cell growth at 10 uM incubated for 48 hrs by sulforhodamine B assay relative to control; summary of the method: as §1
OVCAR-8 = experiment: Growth inhibition of human OVCAR-8 cells assessed as cell growth at 10 uM incubated for 48 hrs by sulforhodamine B assay relative to control; summary of the method: as §2
NCI-H322M = experiment: Growth inhibition of human NCI-H322M cells assessed as cell growth at 10 uM incubated for 48 hrs by sulforhodamine B assay relative to control; summary of the method: as §1
A498 = experiment: Growth inhibition of human A498 cells assessed as cell growth at 10 uM incubated for 48 hrs by sulforhodamine B assay relative to control; summary of the method: as §3
UO-31 = experiment: Growth inhibition of human UO-31 cells assessed as cell growth at 10 uM incubated for 48 hrs by sulforhodamine B assay relative to control; summary of the method: as §2
SF-268 = experiment: Growth inhibition of human SF-268 cells assessed as cell growth at 10 uM incubated for 48 hrs by sulforhodamine B assay relative to control; summary of the method: as §2
M14 = experiment: Growth inhibition of human M14 cells assessed as cell growth at 10 uM incubated for 48 hrs by sulforhodamine B assay relative to control; summary of the method: as §1
OVCAR-4 = experiment: Growth inhibition of human OVCAR-4 cells assessed as cell growth at 10 uM incubated for 48 hrs by sulforhodamine B assay relative to control; summary of the method: as §2
RPMI-8226 = experiment: Growth inhibition of human RPMI-8226 cells assessed as cell growth at 10 uM incubated for 48 hrs by sulforhodamine B assay relative to control; summary of the method: as §2
UACC-62 = experiment: Growth inhibition of human UACC-62 cells assessed as cell growth at 10 uM incubated for 48 hrs by sulforhodamine B assay relative to control; summary of the method: as §2
SK-MEL-5 = experiment: Growth inhibition of human SK-MEL-5 cells assessed as cell growth at 10 uM incubated for 48 hrs by sulforhodamine B assay relative to control; summary of the method: as §2
OVCAR-5 = experiment: Growth inhibition of human OVCAR-5 cells assessed as cell growth at 10 uM incubated for 48 hrs by sulforhodamine B assay relative to control; summary of the method: as §2
SN12C = experiment: Growth inhibition of human SN12C cells assessed as cell growth at 10 uM incubated for 48 hrs by sulforhodamine B assay relative to control; summary of the method: as §2
U-251 = experiment: Growth inhibition of human U-251 cells assessed as cell growth at 10 uM incubated for 48 hrs by sulforhodamine B assay relative to control; summary of the method: as §2
HCT-116 = experiment: Growth inhibition of human HCT-116 cells assessed as cell growth at 10 uM incubated for 48 hrs by sulforhodamine B assay relative to control; summary of the method: as §1
SW-620 = experiment: Growth inhibition of human SW-620 cells assessed as cell growth at 10 uM incubated for 48 hrs by sulforhodamine B assay relative to control; summary of the method: as §2
COLO 205 = experiment: Growth inhibition of human COLO 205 cells assessed as cell growth at 10 uM incubated for 48 hrs by sulforhodamine B assay relative to control; summary of the method: as §3
SF-295 = experiment: Growth inhibition of human SF-295 cells assessed as cell growth at 10 uM incubated for 48 hrs by sulforhodamine B assay relative to control; summary of the method: as §2
MDA-MB-468 = experiment: Growth inhibition of human MDA-MB-468 cells assessed as cell growth at 10 uM incubated for 48 hrs by sulforhodamine B assay relative to control; summary of the method: as §1
SR = experiment: Growth inhibition of human SR cells assessed as cell growth at 10 uM incubated for 48 hrs by sulforhodamine B assay relative to control; summary of the method: as §2

| SMILES | growth at 10 µM (K562) [%] | growth at 10 µM (MDA-MB-435) [%] | growth at 10 µM (SNB-19) [%] | growth at 10 µM (LOX IMVI) [%] | growth at 10 µM (HCC 2998) [%] | growth at 10 µM (A549) [%] | growth at 10 µM (SK-MEL-28) [%] | growth at 10 µM (ACHN) [%] | growth at 10 µM (NCI-H226) [%] | growth at 10 µM (RXF 393) [%] | growth at 10 µM (Malme-3M) [%] | growth at 10 µM (IGROV-1) [%] | growth at 10 µM (OVCAR-3) [%] | growth at 10 µM (KM12) [%] | growth at 10 µM (OVCAR-8) [%] | growth at 10 µM (NCI-H322M) [%] | growth at 10 µM (A498) [%] | growth at 10 µM (UO-31) [%] | growth at 10 µM (SF-268) [%] | growth at 10 µM (M14) [%] | also measured |
| --- | --- | --- | --- | --- | --- | --- | --- | --- | --- | --- | --- | --- | --- | --- | --- | --- | --- | --- | --- | --- | --- |
| Cc1cccc(NC(=O)c2sc3nc4c(cc3c2N)C(=O)CCC4)c1 | 16 | -65 | 29 | 24 | 25 | 23 | 34 | 25 | 43 | -10 | 14 | -4.52 | -22 | 13 | 37 | 37.2 | -12.2 | 41.2 | 33 | 4 | growth at 10 µM (PC-3): 20%; growth at 10 µM (NCI-H23): 28%; growth at 10 µM (OVCAR-4): 21%; growth at 10 µM (RPMI-8226): 22%; growth at 10 µM (UACC-62): 14%; growth at 10 µM (SK-MEL-5): 6%; growth at 10 µM (OVCAR-5): 32%; growth at 10 µM (SN12C): 35%; growth at 10 µM (U-251): 6%; growth at 10 µM (HCT-116): 20%; growth at 10 µM (SW-620): 21%; growth at 10 µM (COLO 205): -21%; growth at 10 µM (SF-295): 7% |
| CCc1ccccc1NC(=O)c1sc2nc3c(cc2c1N)C(=O)CCC3 | 11 | -56.6 | 35 | 42.6 | 20 | 21.5 | 43.7 | 38 | 64 | -4 | 60.8 | 33.3 | -12.7 | 21 | 24.3 | 46.3 | -9.7 | 44.5 | 40.4 | 5 | growth at 10 µM (OVCAR-4): 41%; growth at 10 µM (RPMI-8226): -1%; growth at 10 µM (SK-MEL-5): 17%; growth at 10 µM (OVCAR-5): 22%; growth at 10 µM (SN12C): 40%; growth at 10 µM (U-251): 13%; growth at 10 µM (HCT-116): 24%; growth at 10 µM (SW-620): 24%; growth at 10 µM (COLO 205): -68%; growth at 10 µM (SF-295): -3.21%; growth at 10 µM (MDA-MB-468): 14%; growth at 10 µM (SR): 9.38% |
| COc1ccc(S(=O)(=O)n2ccc(-c3ccc4c(c3)CCC(C)(C)O4)n2)cc1 | 55.6 | 74.3 | 87.1 | 79.5 | 88.9 | 74 | 98.3 | 104 | 71.4 | 110 | 110 | 90.8 | 81.2 | 81.9 | 83.8 | 101 | 89.1 | 78.1 | 94.7 | 86.5 | growth at 10 µM (PC-3): 78%; growth at 10 µM (NCI-H23): 59.6%; growth at 10 µM (OVCAR-4): 52.3%; growth at 10 µM (RPMI-8226): 49.2%; growth at 10 µM (UACC-62): 50.5%; growth at 10 µM (SK-MEL-5): 42.6%; growth at 10 µM (OVCAR-5): 109%; growth at 10 µM (SN12C): 97.5%; growth at 10 µM (U-251): 84.2%; growth at 10 µM (HCT-116): 68.3%; growth at 10 µM (SW-620): 90.3%; growth at 10 µM (COLO 205): 107%; growth at 10 µM (SF-295): 47.7%; growth at 10 µM (MDA-MB-468): 36.6% |
